Legend:
Type in all cases: functional, cell-based
DU-145 = assay: Cytotoxicity against human DU145 cells after 4 days by MTT assay; details: DU-145, 96 h
Method in brief: (§1)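 Cells seeded as single-cell suspension, 2 × 10³ cells/well, onto serially diluted compounds in microplates; cultured 4 d. Viable cells counted with a cell counting kit. IC50 taken as concentration giving 50% growth inhibition relative to untreated control.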

QG-56 = assay: Cytotoxicity against human QG56 cells after 4 days by MTT assay; details: QG-56, 96 h; method in brief: as §1
HCT-116 = assay: Cytotoxicity against human HCT116 cells after 4 days by MTT assay; details: HCT-116, 96 h; method in brief: as §1

COc1cc2c(cc1O)CCN(C(=O)c1c[nH]c3ccccc13)[C@]21CS[C@@H]2c3c(OC(C)=O)c(C)c4c(c3[C@@H](COC1=O)N1[C@@H]2[C@H]2c3c(cc(C)c(OC)c3O)C[C@@H]([C@@H]1C#N)N2C)OCO4
IC50 (DU-145): 0.45 nM | IC50 (QG-56): 0.46 nM | IC50 (HCT-116): 0.16 nM

C=CCOc1cc2c(cc1OC)[C@@]1(CS[C@@H]3c4c(OC(C)=O)c(C)c5c(c4[C@@H](COC1=O)N1[C@@H]3[C@H]3c4c(cc(C)c(OC)c4OCC=C)C[C@@H]([C@@H]1C#N)N3C)OCO5)NCC2
IC50 (DU-145): 100 nM | IC50 (QG-56): 160 nM | IC50 (HCT-116): 54 nM

C=CCOc1cc2c(cc1OC)[C@@]1(CS[C@@H]3c4c(OC(C)=O)c(C)c5c(c4[C@@H](COC1=O)N1[C@@H]3[C@H]3c4c(cc(C)c(OC)c4O)C[C@@H]([C@@H]1C#N)N3C)OCO5)NCC2
IC50 (DU-145): 7.1 nM | IC50 (QG-56): 12 nM | IC50 (HCT-116): 2.4 nM

C=CCOc1cc2c(cc1OC)[C@@]1(CS[C@@H]3c4c(OC(C)=O)c(C)c5c(c4[C@@H](COC1=O)N1[C@@H]3[C@H]3c4c(cc(C)c(OC)c4OCC=C)C[C@@H]([C@@H]1C#N)N3C)OCO5)N(CC=C)CC2
IC50 (DU-145): > 1000 nM | IC50 (QG-56): > 1000 nM | IC50 (HCT-116): 620 nM

C=CCN1CCc2cc(O)c(OC)cc2[C@@]12CS[C@@H]1c3c(OC(C)=O)c(C)c4c(c3[C@@H](COC2=O)N2[C@@H]1[C@H]1c3c(cc(C)c(OC)c3O)C[C@@H]([C@@H]2C#N)N1C)OCO4
IC50 (DU-145): 1.2 nM | IC50 (QG-56): 1.8 nM | IC50 (HCT-116): 0.5 nM

C=CCOc1cc2c(cc1OC)[C@@]1(CS[C@@H]3c4c(OC(C)=O)c(C)c5c(c4[C@@H](COC1=O)N1[C@@H]3[C@H]3c4c(cc(C)c(OC)c4OCC=C)C[C@@H]([C@@H]1C#N)N3C)OCO5)N(C(=O)c1c[nH]c3ccccc13)CC2
IC50 (DU-145): > 1000 nM | IC50 (QG-56): > 1000 nM | IC50 (HCT-116): 0.45 nM

C=CCOc1cc2c(cc1OC)[C@@]1(CS[C@@H]3c4c(OC(C)=O)c(C)c5c(c4[C@@H](COC1=O)N1[C@@H]3[C@H]3c4c(cc(C)c(OC)c4OCC=C)C[C@@H]([C@@H]1C#N)N3C)OCO5)N(C(=O)c1ccccc1)CC2
IC50 (DU-145): 540 nM | IC50 (QG-56): 690 nM | IC50 (HCT-116): 190 nM

C=CCOc1cc2c(cc1OC)[C@@]1(CS[C@@H]3c4c(OC(C)=O)c(C)c5c(c4[C@@H](COC1=O)N1[C@@H]3[C@H]3c4c(cc(C)c(OC)c4OCC=C)C[C@@H]([C@@H]1C#N)N3C)OCO5)N(C(=O)c1ccc([N+](=O)[O-])cc1)CC2
IC50 (DU-145): 590 nM | IC50 (QG-56): 790 nM | IC50 (HCT-116): 260 nM

C=CCOc1cc2c(cc1OC)[C@@]1(CS[C@@H]3c4c(OC(C)=O)c(C)c5c(c4[C@@H](COC1=O)N1[C@@H]3[C@H]3c4c(cc(C)c(OC)c4OCC=C)C[C@@H]([C@@H]1C#N)N3C)OCO5)N(C(=O)c1cccc([N+](=O)[O-])c1)CC2
IC50 (DU-145): 270 nM | IC50 (QG-56): 520 nM | IC50 (HCT-116): 180 nM

C=CCOc1cc2c(cc1OC)[C@@]1(CS[C@@H]3c4c(OC(C)=O)c(C)c5c(c4[C@@H](COC1=O)N1[C@@H]3[C@H]3c4c(cc(C)c(OC)c4OCC=C)C[C@@H]([C@@H]1C#N)N3C)OCO5)N(C(=O)c1ccncc1)CC2
IC50 (DU-145): 590 nM | IC50 (QG-56): 790 nM | IC50 (HCT-116): 280 nM

C=CCOc1cc2c(cc1OC)[C@@]1(CS[C@@H]3c4c(OC(C)=O)c(C)c5c(c4[C@@H](COC1=O)N1[C@@H]3[C@H]3c4c(cc(C)c(OC)c4OCC=C)C[C@@H]([C@@H]1C#N)N3C)OCO5)N(C(=O)c1cccnc1)CC2
IC50 (DU-145): 680 nM | IC50 (QG-56): > 1000 nM | IC50 (HCT-116): 390 nM

C=CCOc1cc2c(cc1OC)[C@@]1(CS[C@@H]3c4c(OC(C)=O)c(C)c5c(c4[C@@H](COC1=O)N1[C@@H]3[C@H]3c4c(cc(C)c(OC)c4OCC=C)C[C@@H]([C@@H]1C#N)N3C)OCO5)N(C(=O)c1ccnc3ccccc13)CC2
IC50 (DU-145): 420 nM | IC50 (QG-56): 420 nM | IC50 (HCT-116): 310 nM

C=CCOc1cc2c(cc1OC)[C@@]1(CS[C@@H]3c4c(OC(C)=O)c(C)c5c(c4[C@@H](COC1=O)N1[C@@H]3[C@H]3c4c(cc(C)c(OC)c4OCC=C)C[C@@H]([C@@H]1C#N)N3C)OCO5)N(C(=O)c1cccc3ncccc13)CC2
IC50 (DU-145): 550 nM | IC50 (QG-56): 640 nM | IC50 (HCT-116): 320 nM

C=CCOc1cc2c(cc1OC)[C@@]1(CS[C@@H]3c4c(OC(C)=O)c(C)c5c(c4[C@@H](COC1=O)N1[C@@H]3[C@H]3c4c(cc(C)c(OC)c4OCC=C)C[C@@H]([C@@H]1C#N)N3C)OCO5)N(C(=O)c1ccc3ncccc3c1)CC2
IC50 (DU-145): 180 nM | IC50 (QG-56): 260 nM | IC50 (HCT-116): 150 nM

C=CCOc1cc2c(cc1OC)[C@@]1(CS[C@@H]3c4c(OC(C)=O)c(C)c5c(c4[C@@H](COC1=O)N1[C@@H]3[C@H]3c4c(cc(C)c(OC)c4OCC=C)C[C@@H]([C@@H]1C#N)N3C)OCO5)N(C(=O)c1ccc(Br)cc1)CC2
IC50 (DU-145): 730 nM | IC50 (QG-56): > 1000 nM | IC50 (HCT-116): 480 nM

C=CCOc1cc2c(cc1OC)[C@@]1(CS[C@@H]3c4c(OC(C)=O)c(C)c5c(c4[C@@H](COC1=O)N1[C@@H]3[C@H]3c4c(cc(C)c(OC)c4OCC=C)C[C@@H]([C@@H]1C#N)N3C)OCO5)N(C(=O)c1ccccc1Br)CC2
IC50 (DU-145): > 1000 nM | IC50 (QG-56): > 1000 nM | IC50 (HCT-116): > 1000 nM

COc1cc2c(cc1O)CCN(C(=O)c1ccccc1)[C@]21CS[C@@H]2c3c(OC(C)=O)c(C)c4c(c3[C@@H](COC1=O)N1[C@@H]2[C@H]2c3c(cc(C)c(OC)c3O)C[C@@H]([C@@H]1C#N)N2C)OCO4
IC50 (DU-145): 1.1 nM | IC50 (QG-56): 1 nM | IC50 (HCT-116): 0.37 nM

COc1cc2c(cc1O)CCN(C(=O)c1ccc([N+](=O)[O-])cc1)[C@]21CS[C@@H]2c3c(OC(C)=O)c(C)c4c(c3[C@@H](COC1=O)N1[C@@H]2[C@H]2c3c(cc(C)c(OC)c3O)C[C@@H]([C@@H]1C#N)N2C)OCO4
IC50 (DU-145): 1 nM | IC50 (QG-56): 1.1 nM | IC50 (HCT-116): 0.38 nM

COc1cc2c(cc1O)CCN(C(=O)c1cccc([N+](=O)[O-])c1)[C@]21CS[C@@H]2c3c(OC(C)=O)c(C)c4c(c3[C@@H](COC1=O)N1[C@@H]2[C@H]2c3c(cc(C)c(OC)c3O)C[C@@H]([C@@H]1C#N)N2C)OCO4
IC50 (DU-145): 0.73 nM | IC50 (QG-56): 0.43 nM | IC50 (HCT-116): 0.14 nM

COc1cc2c(cc1O)CCN(C(=O)c1ccncc1)[C@]21CS[C@@H]2c3c(OC(C)=O)c(C)c4c(c3[C@@H](COC1=O)N1[C@@H]2[C@H]2c3c(cc(C)c(OC)c3O)C[C@@H]([C@@H]1C#N)N2C)OCO4
IC50 (DU-145): 0.3 nM | IC50 (QG-56): 0.2 nM | IC50 (HCT-116): 0.045 nM

COc1cc2c(cc1O)CCN(C(=O)c1cccnc1)[C@]21CS[C@@H]2c3c(OC(C)=O)c(C)c4c(c3[C@@H](COC1=O)N1[C@@H]2[C@H]2c3c(cc(C)c(OC)c3O)C[C@@H]([C@@H]1C#N)N2C)OCO4
IC50 (DU-145): 0.72 nM | IC50 (QG-56): 0.4 nM | IC50 (HCT-116): 0.13 nM

COc1cc2c(cc1O)CCN(C(=O)c1ccnc3ccccc13)[C@]21CS[C@@H]2c3c(OC(C)=O)c(C)c4c(c3[C@@H](COC1=O)N1[C@@H]2[C@H]2c3c(cc(C)c(OC)c3O)C[C@@H]([C@@H]1C#N)N2C)OCO4
IC50 (DU-145): 0.16 nM | IC50 (QG-56): 0.23 nM | IC50 (HCT-116): 0.067 nM

COc1cc2c(cc1O)CCN(C(=O)c1cccc3ncccc13)[C@]21CS[C@@H]2c3c(OC(C)=O)c(C)c4c(c3[C@@H](COC1=O)N1[C@@H]2[C@H]2c3c(cc(C)c(OC)c3O)C[C@@H]([C@@H]1C#N)N2C)OCO4
IC50 (DU-145): 0.92 nM | IC50 (QG-56): 0.36 nM | IC50 (HCT-116): 0.086 nM

COc1cc2c(cc1O)CCN(C(=O)c1ccc3ncccc3c1)[C@]21CS[C@@H]2c3c(OC(C)=O)c(C)c4c(c3[C@@H](COC1=O)N1[C@@H]2[C@H]2c3c(cc(C)c(OC)c3O)C[C@@H]([C@@H]1C#N)N2C)OCO4
IC50 (DU-145): 0.043 nM | IC50 (QG-56): 0.16 nM | IC50 (HCT-116): 0.045 nM

C=CCOc1cc2c(cc1OC)[C@@]1(CS[C@@H]3c4c(OC(C)=O)c(C)c5c(c4[C@@H](COC1=O)N1[C@@H]3[C@H]3c4c(cc(C)c(OC)c4OCC=C)C[C@@H]([C@@H]1C#N)N3C)OCO5)N(C(=O)/C=C/c1ccccc1)CC2
IC50 (DU-145): > 1000 nM | IC50 (QG-56): > 1000 nM | IC50 (HCT-116): 630 nM

C=CCOc1cc2c(cc1OC)[C@@]1(CS[C@@H]3c4c(OC(C)=O)c(C)c5c(c4[C@@H](COC1=O)N1[C@@H]3[C@H]3c4c(cc(C)c(OC)c4OCC=C)C[C@@H]([C@@H]1C#N)N3C)OCO5)N(C(=O)/C=C/c1ccc([N+](=O)[O-])cc1)CC2
IC50 (DU-145): 7500 nM | IC50 (QG-56): 8500 nM | IC50 (HCT-116): 520 nM

COc1cc2c(cc1O)CCN(C(=O)/C=C/c1ccccc1)[C@]21CS[C@@H]2c3c(OC(C)=O)c(C)c4c(c3[C@@H](COC1=O)N1[C@@H]2[C@H]2c3c(cc(C)c(OC)c3O)C[C@@H]([C@@H]1C#N)N2C)OCO4
IC50 (DU-145): 0.24 nM | IC50 (QG-56): 0.33 nM | IC50 (HCT-116): 0.053 nM

COc1cc2c(cc1O)CCN(C(=O)/C=C/c1ccc([N+](=O)[O-])cc1)[C@]21CS[C@@H]2c3c(OC(C)=O)c(C)c4c(c3[C@@H](COC1=O)N1[C@@H]2[C@H]2c3c(cc(C)c(OC)c3O)C[C@@H]([C@@H]1C#N)N2C)OCO4
IC50 (DU-145): 0.81 nM | IC50 (QG-56): 2.4 nM | IC50 (HCT-116): 0.6 nM

C=CCOc1c(OC)c(C)cc2c1[C@@H]1[C@@H]3[C@@H]4SC[C@]5(C(=O)OC[C@H](c6c7c(c(C)c(OC(C)=O)c64)OCO7)N3[C@@H](C#N)[C@H](C2)N1C)c1cc(OC)c(O)cc1CCN5C(=O)/C=C/c1ccc([N+](=O)[O-])cc1
IC50 (DU-145): 5 nM | IC50 (QG-56): 9.8 nM | IC50 (HCT-116): 2.7 nM

COc1cc2c(cc1O)CCN[C@]21CS[C@@H]2c3c(OC(C)=O)c(C)c4c(c3[C@H](COC1=O)N1[C@@H]2[C@H]2c3c(cc(C)c(OC)c3O)C[C@@H]([C@@H]1C#N)N2C)OCO4 [ECTEINASCIDIN 770]
IC50 (DU-145): 0.81 nM | IC50 (QG-56): 2.4 nM | IC50 (HCT-116): 0.6 nM

Reference: ChEMBL document CHEMBL1806456, “Chemistry of ecteinascidins. Part 3: preparation of 2'-N-acyl derivatives of ecteinascidin 770 and evaluation of cytotoxicity” (Bioorg Med Chem, 2011)
